5-HT1A blocker – human 5-HT1a receptor antagonists, primary screen, cell-based, CHO, Ga15 NFAT-bla reporter. 0.68% of 62,000 active. inhibition, % at 10 µM. 5-hydroxytryptamine receptor 1A (Homo sapiens), P08908. CHO 5-HT1a Ga15 NFAT-bla reporter, antagonist mode;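 active = inhibition above the mean of all tested compounds plus 3 SD, cut at about 43% in these data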;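 note: receptor stimulated by 5-CT agonist at 100 nM near EC80; beta-lactamase reporter measured by ratiometric fluorescence of a cleavable substrate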
5HT1E antag – 5-HT1E receptor antagonists, primary screen, cell-based, HTS. inhibition, % at 6 µM. 0.99% of 65,000 active. CHO 5-HT1E Ga15 NFAT-bla reporter, FRET, antagonist. AID 571, 2007;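 active = inhibition above a set limit, the mean inhibition across every tested compound plus 3 SD, cut at about 29% in these data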;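 note: signal is the 460 over 535 nm emission ratio of beta-lactamase substrate; 0% = agonist plus DMSO wells and 100% = wells without agonist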
Target sequence (P28566 whole entry, looked up): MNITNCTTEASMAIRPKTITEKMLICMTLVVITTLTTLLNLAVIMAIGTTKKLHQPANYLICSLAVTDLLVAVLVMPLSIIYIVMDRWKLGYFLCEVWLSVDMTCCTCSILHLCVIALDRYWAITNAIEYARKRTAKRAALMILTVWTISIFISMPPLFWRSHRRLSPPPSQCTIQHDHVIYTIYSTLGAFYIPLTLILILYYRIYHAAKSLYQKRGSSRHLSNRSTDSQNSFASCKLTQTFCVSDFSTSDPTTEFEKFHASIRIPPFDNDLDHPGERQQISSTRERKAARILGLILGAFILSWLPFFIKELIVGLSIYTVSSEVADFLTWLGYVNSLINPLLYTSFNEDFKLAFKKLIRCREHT
HTR1E agonist – 5-HT1E receptor agonists, primary screen, cell-based, HTS. 5-hydroxytryptamine receptor 1E (Homo sapiens), P28566. CHO 5-HT1E Ga15 NFAT-bla reporter, FRET; 0% DMSO wells, 100% control agonist wells. activation, % at 6 µM. 0.69% of 65,000 active. AID 574, 2007;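 active = activation above a set limit, the screen-wide mean activation plus 3 SD, cut at about 8.5% in these data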;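 note: 100% = positive control agonist at 1 µM giving full maximal response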
S1P3 ag – human S1P3 receptor agonists, primary screen, cell-based, primary and confirmation, NFAT-BLA reporter. Sphingosine 1-phosphate receptor 3 (Homo sapiens), Q99500. S1P3 NFAT-BLA reporter cells, agonism, FRET ratio; relative to 1 µM S1P, basal subtracted. activation, % at 4.5 µM. 0.1% of 60,000 active. AID 373, 2006;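 active = activation above the screen-wide mean plus 3 SD, cut at about 4.5% in these data, passing the limit was not always enough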
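material = human S1P3 NFAT-BLA reporter CHO cells | schedule = 4 h compound at 37 °C, 2 h substrate at RT | measured by = fluorescent BLA substrate, ex 405 nm, em 460/535 nm ratio | controls = 1 µM S1P reference | replication = primary once, confirmation triplicate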
5HT1a ag – human 5-HT1a receptor agonists, primary screen, cell-based, CHO, Ga15 NFAT-bla reporter; CHO 5-HT1a Ga15 NFAT-bla reporter, FRET ratio; 0% basal, 100% maximal reference agonist; 0.56% of 65,000 active; AID 567, 2006; 5-hydroxytryptamine receptor 1A (Homo sapiens), P08908; activation, % at 10 µM;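 active = activation above the screen-wide mean activation plus 3 SD, cut at about 19% in these data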;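 note: 0% = DMSO wells and 100% = 5-CT at EC100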
Starred values were filed as active, the others as inactive; · = no result given. Rows were chosen to be rich in hits. Some 2.6% of all compounds tested hit in one or more screens of this group.

SMILES | 5-HT1A blocker | 5HT1E antag | HTR1E agonist | S1P3 ag | 5HT1a ag
CCn1c(=NC(=O)c2ccc(N3C(=O)CCC3=O)cc2)sc2c(OC)ccc(OC)c21 | 12 | 31* | 2 | -1 | 1
FC(F)(F)c1cccc(N2CCN(Cc3ccoc3)CC2)c1 | -1 | 2 | 14* | 0 | 15
CN1CCN(C2=C(Cl)C(=O)N(Cc3ccccc3)C2=O)CC1 | 3 | 5 | 17* | -2 | 0
O=C(Nc1ccc2c(c1)OCO2)C1Cc2ccccc2CN1S(=O)(=O)c1cccs1 (stereo not given) | 14 | 1 | -2 | 0 | 11
CCCCN(CC)Cc1ccc(CNC(=O)Nc2ccc(OC)cc2OC)o1 | 13 | 6 | 52* | 0 | -2
O=c1n(CCCN2CCN(c3cccc(Cl)c3)CC2)nc2ccccn12 | · | 3 | 9.5* | -2 | 5
O=S(=O)(/N=C(\c1ccccc1)N1CCOCC1)c1cccs1 | -2 | 9 | 0 | 0 | -3
CCN(Cc1ccccc1)C(c1cccs1)c1nnnn1C1CCCCC1 (stereo not given) | 44* | 7 | 0 | -1 | -1
CCOc1ccc(N(CC(=O)NCc2cccc(OC)c2)S(=O)(=O)c2c(C)noc2C)cc1 | -3 | 1 | 0 | 1 | 0
COc1cccc(OCC(=O)Nc2c(C(=O)Nc3ccc(OC)cc3OC)oc3ccccc23)c1 | -62 | -12 | 0 | 0 | -1
O=S(=O)(NC1CC1)c1ccc(S(=O)(=O)N2CCCC3(CCCCC3)C2)cc1 | 1 | 29* | 0 | 0 | 3
COc1ccc(C2C=C(c3ccc(C)cc3)Nc3ncnn32)cc1 (stereo not given) | · | 21 | 0 | -1 | -2
COc1cc(C(=O)Nc2nc3ccccc3[nH]2)cc(OC)c1OC | -5 | 10 | 0 | -1 | -1
COCCOC(=O)c1[nH]c2c(c1C)C(=O)CC(c1ccc(N(C)C)cc1)C2 (stereo not given) | 4 | 9 | 0 | 0 | -6
CCOC(=O)c1c(NC(=O)c2cc(C3CC3)on2)sc2c1CCCC2 | -6 | -3 | 1 | 2 | -1
COC(=O)c1[nH]c2c(c1C)C(=O)CC(c1cc(OC)ccc1OC)C2 (stereo not given) | 37 | 20 | -1 | -1 | -2
COc1ccc(C2C=C(c3ccc(Br)s3)Nc3ncnn32)cc1OC (stereo not given) | 34 | 34* | 0 | 0 | -2
CN1CCN(c2nc(-c3cccnc3)nc3ccccc23)CC1 | 10 | -3 | 42* | -1 | 1
Cc1c(=O)n(OCc2ccccc2F)c2ccccc2[n+]1[O-] | -4 | -9 | -1 | 0 | 25*
Cc1cccn2c(=O)c3cc(C(=O)NC(C)c4ccccc4)c(=N)n(CCCn4ccnc4)c3nc12 (stereo not given) | -66 | -21 | 5 | 4.7* | 16
O=c1nc(C(F)(F)F)nc2ccccn12 | 9 | -4 | -1 | -2 | 21*
COc1cccc(C2=CC(c3ccccc3)n3nnnc3N2)c1 (stereo not given) | · | 12 | -1 | -5 | -2
COCC(=O)N(Cc1cc2cc(OC)ccc2[nH]c1=O)c1ccc(C)cc1 | -3 | 6 | -2 | -1 | -2
Cn1c2ccc(Cl)cc2c2nc3ccccc3nc21 | 10 | 37* | 0 | 1 | 2
Cc1ccc(S(=O)(=O)C2(C(=O)N3CCCCC3C)CC2)cc1 (stereo not given) | 0 | -4 | -1 | -1 | 0
SMILES | 5-HT1A blocker | 5HT1E antag | HTR1E agonist | S1P3 ag | 5HT1a ag
Clc1ccccc1N1CCN(c2ncnc3nc[nH]c23)CC1 | -5 | 28 | 0 | -2 | 66*
Cc1cc(C(=O)OCC(=O)NCc2ccco2)c(C)n1-c1ccc(F)cc1 | 34 | 37* | -1 | -1 | -3
CCn1c(=O)c(C(=O)Nc2nc3ccccc3[nH]2)c(O)c2ccccc21 | 57* | 64* | 3 | 0 | -2
N=c1sc2ccccc2n1-c1ccccc1 | -7 | 25 | 25* | · | 3
CC(=O)Nc1nc(=O)c2ccccc2s1 | 47* | -10 | -1 | -2 | -5
CC1CC(C)CN(C(=O)Cn2c(=O)n(CCCCC(=O)NCc3ccco3)c(=O)c3ccccc32)C1 (stereo not given) | 2 | -12 | 0 | 0 | 1
Cn1c(C(=O)NCCC2=CCCCC2)cc2c(=O)n3ccccc3nc21 | -4 | 11 | 0 | 1 | 0
CCOC(=O)/C=C/S(=O)(=O)c1ccc(NC(C)=O)cc1 | 98* | 89* | -1 | -2 | -3
CC(C)c1nc(N2CCOCC2)c(C#N)c2c1CCCC2 | -4 | -10 | 0 | 0 | 2
COc1ccc(C2CC(=O)N3C(=C2C#N)SCC3(O)c2ccccc2)cc1 (stereo not given) | 15 | -3 | -1 | -1 | -3
Cn1c(=O)c2c(nc(N3CCCCCC3)n2CC(=O)c2ccccc2)n(C)c1=O | 5 | 6 | 0 | 0 | -1
Cc1cc(NC(=O)CSc2nc(-c3cccs3)cc(C(F)(F)F)n2)no1 | 21 | 59* | 0 | 0 | -2
Cc1ccc(NC(=O)Cn2cccc2)cc1Cl | 0 | -10 | -1 | 1 | -2
COc1ccccc1N1CCN(CCCC(=O)c2ccc(F)cc2)CC1 | 93* | 11 | 3 | -2 | 4
COC(=O)c1ccc(OCC2c3cc(OC)c(OC)cc3CCN2C(=O)C2CC2)cc1 (stereo not given) | 23 | 34* | 0 | · | 2
Cc1ccnc(SCCn2c(Br)nc3c2c(=O)n(C)c(=O)n3C)n1 | 1 | -9 | 0 | -1 | 1
CC(=O)N1c2ccccc2C(=O)C1N1CCCCC1 (stereo not given) | 16 | 3 | -1 | · | 0
O=C1C2C3C=CC(CO)(O3)C2C(=O)N1c1ccc(-c2ccccc2)cc1 (stereo not given) | 88* | 61* | 0 | · | -6
OC1CCN(c2c3c(nc4cc(-c5cccc(F)c5)nn24)CCCC3)CC1 | 2 | 31* | 0 | · | 1
O=C(O)c1ccccc1C(=O)N1CCN(c2ccccc2)CC1 | -3 | -2 | 8 | -1 | 1
CC(=O)NCCN=Cc1sc2ccccc2c1O | -1 | -3 | 0 | · | 49*
COc1ccc(Cl)cc1NC(=O)CSc1nnc(-c2ccncc2)n1CC1CCCO1 (stereo not given) | 3 | -2 | 0 | 0 | 1
